Results taken from ChEMBL document CHEMBL4680124, “2-Styryl-4-aminoquinazoline derivatives as potent DNA-cleavage, p53-activation and in vivo effective anticancer agents” (Eur J Med Chem, 2020).
pIC50: −log10 of the molar value. Calls of active or inactive are those of the source. The rule behind the calls is not given here.

Assays:
MGC-803 [1] = test: Cell cycle arrest in human MGC-803 cells assessed as accumulation at G2/M phase at 0.125 uM after 48 hrs by propidium iodide staining-based flow cytometric analysis (reference value: 7.94%); assay type: functional
MGC-803 [2] = test: Induction of apoptosis in human MGC-803 cells assessed as viable cells at 0.5 uM measured after 24 hrs by Annexin-V/propidium iodide staining-based flow cytometric analysis (Rvb =92.2 %); conditions: MGC-803, 24 h
MGC-803 [3] = test: Cytotoxicity against human MGC-803 cells expressing mutant type p53 assessed as reduction in cell viability preincubated for 48 hrs and measured after 4 hrs by MTT assay; assay type: functional, cell-based
[4] = Induction of mitochondria membrane potential loss in human MGC-803 cells assessed as increase in green fluorescence at 1 uM incubated 24 hrs by JC-1 probe based flow cytometry analysis (reference value: 4.67%); assay type: functional
MGC-803 [5] = test: Cell cycle arrest in human MGC-803 cells assessed as accumulation at S phase at 0.5 uM after 48 hrs by propidium iodide staining-based flow cytometric analysis (reference value: 45.1 %); assay type: functional
MGC-803 [6] = test: Induction of apoptosis in human MGC-803 cells assessed as activation of caspase 3 at 2.5 uM incubated for 24 hrs by flow cytometric analysis (reference value: 1.47%); assay type: functional
MGC-803 [7] = test: Induction of apoptosis in human MGC-803 cells assessed as necrotic cells at 2.5 uM measured after 24 hrs by Annexin-V/propidium iodide staining-based flow cytometric analysis (Rvb =6.05%)
T-24 = test: Cytotoxicity against human T-24 cells […] assessed as reduction in cell viability preincubated for 48 hrs and measured after 4 hrs by MTT assay; assay type: functional, cell-based
Calf thymus DNA = test: Binding affinity to calf thymus DNA assessed as quenching in emission band measured at 0.5:1 to 5:1 compound to EB ratio by ethidium bromide competitive displacement assay; conditions: Bos taurus
Summary of the method: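 Competitive displacement using EB (10 µM) with ct-DNA (20 µM) in Tris-HCl, pH 7.4, 25 °C. Compound added stepwise from 10 to 100 µM; 5 min equilibration after each addition, then fluorescence emission recorded (slits 5 nm). Quenching constant from the Stern–Volmer equation.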

MGC-803 [8] = test: Antitumor activity against human MGC-803cells xenografted in BALB/C nude mouse assessed as tumor growth inhibition at 20 mg/kg, ip administered every 2 days and measured 3 times per week for 16 days; assay type: functional; conditions: MGC-803, ip, 384 h, time 16 day, read-out: TGI
Summary of the method: (§1)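 Male BALB/c nude mice, 6 weeks old, given 5×10^6 MGC-803 cells s.c. in the flank. When tumors reached about 80 mm3, mice were randomized (n = 6/group) and dosed i.p. every 2 days. Vehicle was 5% DMSO in saline. Drug solutions were 1.0 or 2.0 mg/mL (DMSO/saline). Tumor length and width plus body weight were measured three times weekly; volume = lw²/2. Mean ± SD.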

MGC-803 [9] = test: Induction of apoptosis in human MGC-803 cells assessed as early apoptotic cells at 2.5 uM measured after 24 hrs by Annexin-V/propidium iodide staining-based flow cytometric analysis (Rvb =0.84%)
MGC-803 [10] = test: Cell cycle arrest in human MGC-803 cells assessed as accumulation at G2/M phase at 0.25 uM after 48 hrs by propidium iodide staining-based flow cytometric analysis (reference value: 7.94%); assay type: functional
MGC-803 [11] = test: Induction of apoptosis in human MGC-803 cells assessed as increase in CDK4 protein expression upto 2.5 uM incubated for 24 hrs by Western blot analysis; assay type: functional, cell-based; conditions: dose microM <=2.5, time 24.0 hrs
Summary of the method: (§2)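 MGC-803 cells (2×10^6) cultured overnight, then exposed 24 h to 0.5, 1.0 or 2.5 μM, or 5.0 μM for the reference agent. Lysates were resolved by SDS-PAGE, transferred to PVDF and probed with primary antibodies. Detection used AP-linked anti-rabbit IgG and ECL. β-actin served as loading control.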

MGC-803 [12] = test: Cell cycle arrest in human MGC-803 cells assessed as accumulation at S phase at 0.25 uM after 48 hrs by propidium iodide staining-based flow cytometric analysis (reference value: 45.1 %); assay type: functional
MGC-803 [13] = test: Cell cycle arrest in human MGC-803 cells assessed as accumulation at G2/M phase at 0.5 uM after 48 hrs by propidium iodide staining-based flow cytometric analysis (reference value: 7.94%); assay type: functional
MGC-803 [14] = test: Induction of apoptosis in human MGC-803 cells assessed as late apoptotic cells at 1 uM measured after 24 hrs by Annexin-V/propidium iodide staining-based flow cytometric analysis (Rvb =0.93%)
MGC-803 [15] = test: Induction of apoptosis in human MGC-803 cells assessed as early apoptotic cells at 0.5 uM measured after 24 hrs by Annexin-V/propidium iodide staining-based flow cytometric analysis (Rvb =0.84%)
MGC-803 [16] = test: Antitumor activity against human MGC-803cells xenografted in BALB/C nude mouse assessed as reduction in tumor volume at 20 mg/kg, ip administered every 2 days and measured 3 times per week; assay type: functional, organism-based; conditions: time 2.0 day; summary of the method: as §1
MGC-803 [17] = test: Induction of apoptosis in human MGC-803 cells assessed as increase in nuclear chromatin condensation at 0.5 to 2.5 uM incubated for 24 hrs by Hoechst 33258 staining based analysis; assay type: functional, cell-based; conditions: dose 0.5-2.5 µM
Summary of the method: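 Cells in six-well plates were treated for the indicated time, then fixed 10 min in 4% paraformaldehyde and washed twice in PBS. Nuclei were stained 5 min with Hoechst 33258, washed twice in PBS and examined by fluorescence microscopy.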

A549 = test: Cytotoxicity against human A549 cells expressing wild type p53 assessed as reduction in cell viability preincubated for 48 hrs and measured after 4 hrs by MTT assay; assay type: functional, cell-based
MGC-803 [18] = test: Cell cycle arrest in human MGC-803 cells assessed as accumulation at G1 phase at 0.5 uM after 48 hrs by propidium iodide staining-based flow cytometric analysis (reference value: 46.96 %); assay type: functional
MGC-803 [19] = test: Induction of apoptosis in human MGC-803 cells assessed as viable cells at 2.5 uM measured after 24 hrs by Annexin-V/propidium iodide staining-based flow cytometric analysis (Rvb =92.2 %); conditions: MGC-803, 24 h
MGC-803 [20] = test: Antitumor activity against human MGC-803 cells xenografted in BALB/C nude mouse assessed as tumor growth inhibition at 10 mg/kg, ip administered every 2 days and measured 3 times per week for 16 days; assay type: functional; design: scale not given: the % may be the effect or the level left; conditions: time 16 day; summary of the method: as §1
L02 = test: Cytotoxicity against human HL-7702 cells expressing wild type p53 assessed as reduction in cell viability preincubated for 48 hrs and measured after 4 hrs by MTT assay; assay type: functional, cell-based
MGC-803 [21] = test: Induction of apoptosis in human MGC-803 cells assessed as increase in p21 protein expression upto 2.5 uM incubated for 24 hrs by Western blot analysis; assay type: functional, cell-based; conditions: dose microM <=2.5, time 24.0 hrs; summary of the method: as §2

NCCCCNc1nc(/C=C/c2ccc([N+](=O)[O-])cc2)nc2ccccc12
Activity (MGC-803 [1]): 18.16%
viability at 0.5 µM (MGC-803 [2]): 71%
pIC50 (MGC-803 [3]): 5.76
Activity [4]: 13.9%
Activity (MGC-803 [5]): 25.89%
Activity (MGC-803 [6]): 22.98%
Activity (MGC-803 [7]): 1.27%
pIC50 (T-24): 5.75
Activity (Calf thymus DNA): Active
inhibition in vivo at 20 mg/kg (MGC-803 [8]): 61.8%
Activity (MGC-803 [9]): 28%
Activity (MGC-803 [10]): 55.43%
Activity (MGC-803 [11]): Active
Activity (MGC-803 [12]): 36.91%
Activity (MGC-803 [13]): 72.67%
Activity (MGC-803 [14]): 16%
Activity (MGC-803 [15]): 14%
Activity (MGC-803 [16]): Active
Activity (MGC-803 [17]): Active
pIC50 (A549): 5.26
Activity (MGC-803 [18]): 1.44%
viability at 2.5 µM (MGC-803 [19]): 14.8%
Activity (MGC-803 [20]): 35.9%
pIC50 (L02): 5.13
Activity (MGC-803 [21]): Active
